Assay results reported in ChEMBL document CHEMBL1142136, “Contribution of target gene mutations and efflux to decreased susceptibility of Salmonella enterica serovar typhimurium to fluoroquinolones and other antimicrobials” (2007).
≈ marks a conversion by molar mass, not a printed value.

Experiments:
Assay type in all cases: functional, Salmonella enterica subsp. enterica serovar Typhimurium
[1] = system: Salmonella typhimurium; assay: Antimicrobial activity against Salmonella enterica serovar Typhimurium S21 gyrA+
Procedure, shortened: (§1)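 MICs measured by broth microdilution on the Sensititre automated system and interpreted by CLSI broth microdilution standards. Ciprofloxacin was also tested by agar dilution, widening the range to 0.0075–128 μg/ml. Quality control strains were E. coli ATCC 25922 and 35218, E. faecalis ATCC 29212, S. aureus ATCC 29213 and P. aeruginosa ATCC 27853.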

[2] = system: Salmonella typhimurium; assay: Antimicrobial activity against Salmonella enterica serovar Typhimurium S21-3 with GyrA S83F, ParC S80I mutation; procedure, shortened: as §1
[3] = system: Salmonella typhimurium; assay: Antimicrobial activity against Salmonella enterica serovar Typhimurium CHS14 gyrA+ with GyrA D87G mutation; procedure, shortened: as §1
[4] = system: Salmonella typhimurium; assay: Antimicrobial activity against Salmonella enterica serovar Typhimurium CHS18 with GyrA S38F mutation; procedure, shortened: as §1
[5] = system: Salmonella typhimurium; assay: Antimicrobial activity against Salmonella enterica serovar Typhimurium S21-1 GyrA S83F mutant; procedure, shortened: as §1
[6] = system: Salmonella typhimurium; assay: Antimicrobial activity against Salmonella enterica serovar Typhimurium S21 tolC::Kan
Procedure, shortened: (§2)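 MICs by automated broth microdilution panels, interpreted to CLSI broth microdilution standards. Ciprofloxacin additionally tested by agar dilution across 0.0075 to 128 μg/ml. Quality control strains: E. coli ATCC 25922 and 35218, Enterococcus faecalis ATCC 29212, S. aureus ATCC 29213, P. aeruginosa ATCC 27853. Test strains are kanamycin-marked deletion mutants of ground-beef isolate S21.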

[7] = system: Salmonella typhimurium; assay: Antimicrobial activity against Salmonella enterica serovar Typhimurium S21-2 gyrA+ with ParC S80I mutation; procedure, shortened: as §1
[8] = system: Salmonella typhimurium; assay: Antimicrobial activity against Salmonella enterica serovar Typhimurium S21-3 tolC::Kan with GyrA S83F, ParC S80I mutation; procedure, shortened: as §1
[9] = system: Salmonella typhimurium; assay: Antimicrobial activity against Salmonella enterica serovar Typhimurium S21-1 tolC::Kan with GyrA S83F mutation; procedure, shortened: as §1
[10] = system: Salmonella typhimurium; assay: Antimicrobial activity against Salmonella enterica serovar Typhimurium S21-4 with GyrA S83F, ParC S80I mutation; procedure, shortened: as §1
[11] = system: Salmonella typhimurium; assay: Antimicrobial activity against Salmonella enterica serovar Typhimurium CHS38 gyrA+ with GyrA D87G mutation; procedure, shortened: as §1
[12] = system: Salmonella typhimurium; assay: Antimicrobial activity against Salmonella enterica serovar Typhimurium S21-3 gyrA+ with ParC S80I mutation; procedure, shortened: as §1
[13] = system: Salmonella typhimurium; assay: Antimicrobial activity against Salmonella enterica serovar Typhimurium CS3 tolC::Kan with GyrA S83F, D87N, parC S80I mutation; procedure, shortened: as §1
[14] = system: Salmonella typhimurium; assay: Antimicrobial activity against Salmonella enterica serovar Typhimurium S21-3 acrAB::Kan with GyrA S83F, ParC S80I mutation; procedure, shortened: as §1
[15] = system: Salmonella typhimurium; assay: Antimicrobial activity against Salmonella enterica serovar Typhimurium CS9 tolC::Kan with GyrA S83F, D87N, ParC S80I mutation; procedure, shortened: as §1
[16] = system: Salmonella typhimurium; assay: Antimicrobial activity against Salmonella enterica serovar Typhimurium CS9 gyrA+ with GyrA S83F, D87N, ParC S80I mutation; procedure, shortened: as §1
[17] = system: Salmonella typhimurium; assay: Antimicrobial activity against Salmonella enterica serovar Typhimurium S21-2 tolC::Kan with GyrA S83F, ParC S80I mutation; procedure, shortened: as §1
[18] = system: Salmonella typhimurium; assay: Antimicrobial activity against Salmonella enterica serovar Typhimurium CS9 acrAB::Kan with GyrA S83F, D87N, ParC S80I mutation; procedure, shortened: as §1
[19] = system: Salmonella typhimurium; assay: Antimicrobial activity against Salmonella enterica serovar Typhimurium CHS38 with GyrA D87G mutation; procedure, shortened: as §1
[20] = system: Salmonella typhimurium; assay: Antimicrobial activity against Salmonella enterica serovar Typhimurium S21-4 gyrA+ with ParC S80I mutation; procedure, shortened: as §1
[21] = system: Salmonella typhimurium; assay: Antimicrobial activity against Salmonella enterica serovar Typhimurium S21; procedure, shortened: as §1
[22] = system: Salmonella typhimurium; assay: Antimicrobial activity against Salmonella enterica serovar Typhimurium S21-4 tolC::Kan with GyrA S83F, ParC S80I mutation; procedure, shortened: as §1
[23] = system: Salmonella typhimurium; assay: Antimicrobial activity against Salmonella enterica serovar Typhimurium S21-2 acrAB::Kan with GyrA S83F, ParC S80I mutation; procedure, shortened: as §1
[24] = system: Salmonella typhimurium; assay: Antimicrobial activity against Salmonella enterica serovar Typhimurium CHS14 with GyrA D87G mutation; procedure, shortened: as §1
[25] = system: Salmonella typhimurium; assay: Antimicrobial activity against Salmonella enterica serovar Typhimurium CS3 acrAB::Kan with GyrA S83F, D87N, ParC S80I mutation; procedure, shortened: as §1
[26] = system: Salmonella typhimurium; assay: Antimicrobial activity against Salmonella enterica serovar Typhimurium CHS38 acrAB::Kan with GyrA D87G mutation; procedure, shortened: as §1
[27] = system: Salmonella typhimurium; assay: Antimicrobial activity against Salmonella enterica serovar Typhimurium CS1 with GyrA S83F, D87N, ParC S80I mutation; procedure, shortened: as §1
[28] = system: Salmonella typhimurium; assay: Antimicrobial activity against Salmonella enterica serovar Typhimurium GyrA S21-1 acrAB::Kan with GyrA S83F mutation; procedure, shortened: as §1
[29] = system: Salmonella typhimurium; assay: Antimicrobial activity against Salmonella enterica serovar Typhimurium CHS18 acrAB::Kan with GyrA S38F mutation; procedure, shortened: as §1
[30] = system: Salmonella typhimurium; assay: Antimicrobial activity against Salmonella enterica serovar Typhimurium CHS18 tolC::Kan with GyrA S38F mutation; procedure, shortened: as §1
[31] = system: Salmonella typhimurium; assay: Antimicrobial activity against Salmonella enterica serovar Typhimurium CS1 gyrA+ with GyrA S83F, D87N, ParC S80I mutation; procedure, shortened: as §1
[32] = system: Salmonella typhimurium; assay: Antimicrobial activity against Salmonella enterica serovar Typhimurium S21-4 acrAB::Kan with GyrA S83F, ParC S80I mutation; procedure, shortened: as §1
[33] = system: Salmonella typhimurium; assay: Antimicrobial activity against Salmonella enterica serovar Typhimurium S21 acrAB::Kan; procedure, shortened: as §2
[34] = system: Salmonella typhimurium; assay: Antimicrobial activity against Salmonella enterica serovar Typhimurium CS3 with GyrA S83F, D87N, ParC S80I mutation; procedure, shortened: as §1
[35] = system: Salmonella typhimurium; assay: Antimicrobial activity against Salmonella enterica serovar Typhimurium S21-2 with GyrA S83F, ParC S80I mutation; procedure, shortened: as §1
[36] = system: Salmonella typhimurium; assay: Antimicrobial activity against Salmonella enterica serovar Typhimurium CS1 tolC::Kan with GyrA S83F, D87N, ParC S80I mutation; procedure, shortened: as §1
[37] = system: Salmonella typhimurium; assay: Antimicrobial activity against Salmonella enterica serovar Typhimurium CHS38 tolC::Kan with GyrA D87G mutation; procedure, shortened: as §1
[38] = system: Salmonella typhimurium; assay: Antimicrobial activity against Salmonella enterica serovar Typhimurium CS3 gyrA+ with GyrA S83F, D87N, ParC S80I mutation; procedure, shortened: as §1
[39] = system: Salmonella typhimurium; assay: Antimicrobial activity against Salmonella enterica serovar Typhimurium CHS18 gyrA+ with GyrA S38F mutation; procedure, shortened: as §1
[40] = system: Salmonella typhimurium; assay: Antimicrobial activity against Salmonella enterica serovar Typhimurium CHS14 tolC::Kan with GyrA D87G mutant; procedure, shortened: as §1
[41] = system: Salmonella typhimurium; assay: Antimicrobial activity against Salmonella enterica serovar Typhimurium S21-1 gyrA+; procedure, shortened: as §1
[42] = system: Salmonella typhimurium; assay: Antimicrobial activity against Salmonella enterica serovar Typhimurium CHS14 acrAB::Kan with GyrA D87G mutation; procedure, shortened: as §1
[43] = system: Salmonella typhimurium; assay: Antimicrobial activity against Salmonella enterica serovar Typhimurium CS9 with GyrA S83F, D87N, ParC S80I mutation; procedure, shortened: as §1
[44] = system: Salmonella typhimurium; assay: Antimicrobial activity against Salmonella enterica serovar Typhimurium CS1 acrAB::Kan with GyrA S83F, D87N, ParC S80I mutation; procedure, shortened: as §1

## COc1c(N2CCNC(C)C2)c(F)cc2c(=O)c(C(=O)O)cn(C3CC3)c12 (centres undefined) [GATIFLOXACIN]
[1]
  MIC: 0.03 mg/L (≈ 0.0799 µM)
[2]
  MIC: 8 mg/L (≈ 21.3 µM)
[3]
  MIC: 0.03 mg/L (≈ 0.0799 µM)
[4]
  MIC: 0.25 mg/L (≈ 0.666 µM)
[5]
  MIC: 0.5 mg/L (≈ 1.33 µM)
[6]
  MIC: < 0.015 mg/L
[7]
  MIC: 0.25 mg/L (≈ 0.666 µM)
[8]
  MIC: 0.06 mg/L (≈ 0.16 µM)
[9]
  MIC: 0.03 mg/L (≈ 0.0799 µM)
[10]
  MIC: 16 mg/L (≈ 42.6 µM)
[11]
  MIC: < 0.015 mg/L
[12]
  MIC: 1 mg/L (≈ 2.66 µM)
[13]
  MIC: 0.5 mg/L (≈ 1.33 µM)
[14]
  MIC: 0.06 mg/L (≈ 0.16 µM)
[15]
  MIC: 0.5 mg/L (≈ 1.33 µM)
[16]
  MIC: 0.06 mg/L (≈ 0.16 µM)
[17]
  MIC: 0.06 mg/L (≈ 0.16 µM)
[18]
  MIC: 0.5 mg/L (≈ 1.33 µM)
[19]
  MIC: 0.12 mg/L (≈ 0.32 µM)
[20]
  MIC: 2 mg/L (≈ 5.33 µM)
[21]
  MIC: 0.03 mg/L (≈ 0.0799 µM)
[22]
  MIC: 0.06 mg/L (≈ 0.16 µM)
[23]
  MIC: 0.06 mg/L (≈ 0.16 µM)
[24]
  MIC: 0.25 mg/L (≈ 0.666 µM)
[25]
  MIC: 0.5 mg/L (≈ 1.33 µM)
[26]
  MIC: < 0.015 mg/L
[27]
  MIC: 4 mg/L (≈ 10.7 µM)
[28]
  MIC: 0.03 mg/L (≈ 0.0799 µM)
[29]
  MIC: 0.12 mg/L (≈ 0.32 µM)
[30]
  MIC: 0.03 mg/L (≈ 0.0799 µM)
[31]
  MIC: 0.06 mg/L (≈ 0.16 µM)
[32]
  MIC: 0.06 mg/L (≈ 0.16 µM)
[33]
  MIC: < 0.015 mg/L
[34]
  MIC: 4 mg/L (≈ 10.7 µM)
[35]
  MIC: 1 mg/L (≈ 2.66 µM)
[36]
  MIC: 0.5 mg/L (≈ 1.33 µM)
[37]
  MIC: < 0.015 mg/L
[38]
  MIC: 0.06 mg/L (≈ 0.16 µM)
[39]
  MIC: 0.06 mg/L (≈ 0.16 µM)
[40]
  MIC: < 0.015 mg/L
[41]
  MIC: 0.03 mg/L (≈ 0.0799 µM)
[42]
  MIC: < 0.015 mg/L
[43]
  MIC: 4 mg/L (≈ 10.7 µM)
[44]
  MIC: 0.5 mg/L (≈ 1.33 µM)
